Entries after “also recorded” stand apart in the source; their conditions may differ.
Experiments:
UGT1A1 = settings: cited from earlier work
[1] = Phase I dose escalation: dose limiting toxicities, MTD and CTCAE 3.0 toxicities; type: in vivo, human
Procedure, shortened: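 Adults (>18 y) had refractory solid tumors, ECOG ≤2 and adequate marrow, hepatic and renal function. Test compound in 5% dextrose (0.05–0.5 mg/mL) was given as a 1-h IV infusion daily × 5 every 21 days, within 4 h of reconstitution. Premedication was oral dexamethasone, ondansetron, loratadine, famotidine and diphenhydramine. […] DLTs were assessed in cycle 1 by CTCAE v3.0. MTD was the level below that giving DLT in ≥2 patients.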

[2] = CTCAE related toxicities, Blood/bone marrow
[3] = CTCAE related toxicities, Cardiac general
[4] = CTCAE related toxicities, Constitutional symptoms
[5] = CTCAE related toxicities, Dermatology/skin
[6] = CTCAE related toxicities, Gastrointestinal
[7] = CTCAE related toxicities, Hemorrhage/bleeding
[8] = CTCAE related toxicities, Infection
[9] = CTCAE related toxicities, Metabolic/laboratory
[10] = CTCAE related toxicities, Musculoskeletal
[11] = CTCAE related toxicities, Neurology
[12] = CTCAE related toxicities, Pulmonary

CC[C@@]1(O)C(=O)OCc2c1cc1n(c2=O)Cc2c-1nc1ccc(O)cc1c2[Si](C)(C)C(C)(C)C [AR-67, 7-t-butyldimethylsilyl-10-hydroxycamptothecin]
UGT1A1 mediated glucuronidation (UGT1A1): does not undergo
Common Grade 3 and 4 toxicities: anemia ([1]; 26 patients, all dosage levels): 11.5%
Common Grade 3 and 4 toxicities: fatigue ([1]; 26 patients, all dosage levels): 15.4%
Common Grade 3 and 4 toxicities: leukopenia (leukocytopenia) ([1]; 26 patients, all dosage levels): 23%
Common Grade 3 and 4 toxicities: neutropenia ([1]; 26 patients, all dosage levels): 11.5%
Common Grade 3 and 4 toxicities: thrombocytopenia ([1]; 26 patients, all dosage levels): 15.4%
Diarrhea ([1]; 26 patients, all dosage levels): No diarrhea; also recorded: none of the patients experienced
Infusion related allergic (hypersensitivity) reactions ([1]; 26 patients, premedicated, cremophor-ethanol formulation): none of the patients experienced; also recorded: no patients exhibited hypersensitivity reactions
Hemoglobin, Grade 1 [1, 2]: 8
Hemoglobin, Grade 2 [1, 2]: 12
Hemoglobin, Grade 3 [1, 2]: 6
Hemoglobin, Grade 4 [1, 2]: 0
Hemoglobin, Total [1, 2]: 26
Leukocytes (total WBC), Grade 1 [1, 2]: 18
Leukocytes (total WBC), Grade 2 [1, 2]: 15
Leukocytes (total WBC), Grade 3 [1, 2]: 8
Leukocytes (total WBC), Grade 4 [1, 2]: 0
Leukocytes (total WBC), Total [1, 2]: 41
Monocytopenia, Grade 1 [1, 2]: 0
Monocytopenia, Grade 2 [1, 2]: 0
Monocytopenia, Grade 3 [1, 2]: 0
Monocytopenia, Grade 4 [1, 2]: 1
Monocytopenia, Total [1, 2]: 1
Neutrophils/granulocytes (ANC/AGC), Grade 1 [1, 2]: 3
Neutrophils/granulocytes (ANC/AGC), Grade 2 [1, 2]: 10
Neutrophils/granulocytes (ANC/AGC), Grade 3 [1, 2]: 5
Neutrophils/granulocytes (ANC/AGC), Grade 4 [1, 2]: 1
Neutrophils/granulocytes (ANC/AGC), Total [1, 2]: 19
Platelets, Grade 2 [1, 2]: 8
Platelets, Grade 3 [1, 2]: 9
Hypotension, Grade 1 [1, 3]: 0
Hypotension, Grade 2 [1, 3]: 1
Hypotension, Grade 3 [1, 3]: 0
Hypotension, Grade 4 [1, 3]: 0
Hypotension, Total [1, 3]: 1
Fatigue (asthenia, lethargy, malaise), Grade 1 [1, 4]: 4
Fatigue (asthenia, lethargy, malaise), Grade 3 [1, 4]: 8
Fatigue (asthenia, lethargy, malaise), Grade 4 [1, 4]: 0
Fatigue (asthenia, lethargy, malaise), Total [1, 4]: 26
Fever (in the absence of neutropenia), Grade 1 [1, 4]: 0
Fever (in the absence of neutropenia), Grade 2 [1, 4]: 1
Fever (in the absence of neutropenia), Grade 3 [1, 4]: 0
Fever (in the absence of neutropenia), Grade 4 [1, 4]: 0
Fever (in the absence of neutropenia), Total [1, 4]: 1
Insomnia, Grade 1 [1, 4]: 2
Insomnia, Grade 2 [1, 4]: 5
Insomnia, Grade 3 [1, 4]: 0
Insomnia, Grade 4 [1, 4]: 0
Insomnia, Total [1, 4]: 7
Weight loss, Grade 1 [1, 4]: 2
Weight loss, Grade 2 [1, 4]: 0
Weight loss, Grade 3 [1, 4]: 0
Weight loss, Grade 4 [1, 4]: 0
Weight loss, Total [1, 4]: 2
Nail changes, Grade 1 [1, 5]: 1
Nail changes, Grade 2 [1, 5]: 0
Nail changes, Grade 3 [1, 5]: 0
Nail changes, Grade 4 [1, 5]: 0
Nail changes, Total [1, 5]: 1
Pruritus/itching/Dry skin/Flushing, Grade 2 [1, 5]: 0
Pruritus/itching/Dry skin/Flushing, Grade 3 [1, 5]: 0
Pruritus/itching/Dry skin/Flushing, Grade 4 [1, 5]: 0
Pruritus/itching/Dry skin/Flushing, Total [1, 5]: 7
Rash/desquamation, Grade 1 [1, 5]: 2
Rash/desquamation, Grade 2 [1, 5]: 1
Rash/desquamation, Grade 3 [1, 5]: 0
Rash/desquamation, Grade 4 [1, 5]: 0
Rash/desquamation, Total [1, 5]: 3
Anorexia/Taste Alteration, Grade 1 [1, 6]: 4
Anorexia/Taste Alteration, Grade 3 [1, 6]: 1
Anorexia/Taste Alteration, Grade 4 [1, 6]: 0
Anorexia/Taste Alteration, Total [1, 6]: 12
Constipation/Dehydration, Grade 1 [1, 6]: 6
Constipation/Dehydration, Grade 2 [1, 6]: 8
Constipation/Dehydration, Grade 3 [1, 6]: 0
Constipation/Dehydration, Grade 4 [1, 6]: 0
Mucositis/stomatitis, Grade 1 [1, 6]: 2
Mucositis/stomatitis, Grade 2 [1, 6]: 0
Mucositis/stomatitis, Grade 3 [1, 6]: 0
Mucositis/stomatitis, Grade 4 [1, 6]: 0
Mucositis/stomatitis, Total [1, 6]: 2
Nausea, Grade 2 [1, 6]: 0
Nausea, Grade 3 [1, 6]: 0
Nausea, Grade 4 [1, 6]: 0
Hemorrhage, GI - Duodenum, Grade 1 [1, 7]: 0
Hemorrhage, GI - Duodenum, Grade 2 [1, 7]: 0
Hemorrhage, GI - Duodenum, Grade 3 [1, 7]: 1
Hemorrhage, GI - Duodenum, Grade 4 [1, 7]: 0
Hemorrhage, GI - Duodenum, Total [1, 7]: 1
Febrile neutropenia, Grade 1 [1, 8]: 0
Febrile neutropenia, Grade 2 [1, 8]: 0
Febrile neutropenia, Grade 3 [1, 8]: 1
Febrile neutropenia, Grade 4 [1, 8]: 2
Febrile neutropenia, Total [1, 8]: 3
Infection - ANC grade 0–2, Grade 1 [1, 8]: 3
Infection - ANC grade 0–2, Grade 2 [1, 8]: 4
Infection - ANC grade 0–2, Grade 3 [1, 8]: 0
Infection - ANC grade 0–2, Grade 4 [1, 8]: 2
Infection - ANC grade 0–2, Total [1, 8]: 9
Infection with unknown ANC, Grade 1 [1, 8]: 2
Infection with unknown ANC, Grade 2 [1, 8]: 1
Infection with unknown ANC, Grade 3 [1, 8]: 0
Infection with unknown ANC, Grade 4 [1, 8]: 0
Infection with unknown ANC, Total [1, 8]: 3
ALT, SGPT, Alkaline Phosphatase, Grade 1 [1, 9]: 8
ALT, SGPT, Alkaline Phosphatase, Grade 2 [1, 9]: 0
ALT, SGPT, Alkaline Phosphatase, Grade 3 [1, 9]: 0
ALT, SGPT, Alkaline Phosphatase, Grade 4 [1, 9]: 0
ALT, SGPT, Alkaline Phosphatase, Total [1, 9]: 8
Electrolyte abnormalities, Grade 1 [1, 9]: 8
Electrolyte abnormalities, Grade 2 [1, 9]: 0
Electrolyte abnormalities, Grade 3 [1, 9]: 0
Electrolyte abnormalities, Grade 4 [1, 9]: 0
Electrolyte abnormalities, Total [1, 9]: 8
Extremity-lower (gait/walking), Grade 1 [1, 10]: 1
Extremity-lower (gait/walking), Grade 2 [1, 10]: 0
Extremity-lower (gait/walking), Grade 3 [1, 10]: 0
Extremity-lower (gait/walking), Grade 4 [1, 10]: 0
Extremity-lower (gait/walking), Total [1, 10]: 1
Muscle weakness – Lower extremity, Grade 1 [1, 10]: 0
Muscle weakness – Lower extremity, Grade 2 [1, 10]: 3
Muscle weakness – Lower extremity, Grade 3 [1, 10]: 1
Muscle weakness – Lower extremity, Grade 4 [1, 10]: 0
Muscle weakness – Lower extremity, Total [1, 10]: 4
Dizziness, Grade 1 [1, 11]: 0
Dizziness, Grade 2 [1, 11]: 1
Dizziness, Grade 3 [1, 11]: 0
Dizziness, Grade 4 [1, 11]: 0
Dizziness, Total [1, 11]: 1
Neuropathy: sensory, Grade 1 [1, 11]: 1
Neuropathy: sensory, Grade 2 [1, 11]: 0
Neuropathy: sensory, Grade 3 [1, 11]: 0
Neuropathy: sensory, Grade 4 [1, 11]: 0
Neuropathy: sensory, Total [1, 11]: 1
Dyspnea, Grade 1 [1, 12]: 1
Dyspnea, Grade 2 [1, 12]: 0
Dyspnea, Grade 3 [1, 12]: 0
Dyspnea, Grade 4 [1, 12]: 0
Dyspnea, Total [1, 12]: 1
Hiccoughs (hiccups, singultus), Grade 1 [1, 12]: 2
Hiccoughs (hiccups, singultus), Grade 2 [1, 12]: 1
Hiccoughs (hiccups, singultus), Grade 3 [1, 12]: 0
Hiccoughs (hiccups, singultus), Grade 4 [1, 12]: 0
Hiccoughs (hiccups, singultus), Total [1, 12]: 3
DLT per Cohort ([1]; Level 5.5, 7.5 mg/m2/day daily × 5, n=7, cycle 1): one of seven
DLT per Cohort ([1]; Level 6, 8.9 mg/m2/day daily × 5, n=4, cycle 1): two of four
Day of ANC and platelet nadir ([1]; MTD level, cycle 1, recovered prior to day 22): 10 to 14 days
maximum tolerated dosage (MTD) ([1]; iv over 1 hour daily × 5, every 21 days): 7.5 mg/m^2/day
Patients with dose limiting toxicities ([1]; of 26 patients, 9 dosage levels): 5 patients
recommended phase II dosage ([1]; ×5 q 21 days): 7.5 mg/m^2/day
